From ChEMBL document CHEMBL1125232, “Synthesis and biological activity of bay-region metabolites of a cyclopenta-fused polycyclic aromatic hydrocarbon: benz[j]aceanthrylene” (1991)

What was measured:
Assay type in all cases: functional, Salmonella enterica subsp. enterica serovar Typhimurium
Salmonella typhimurium [1] = assay: Mutagenicity determined by Ames assay in Salmonella Typhimurium strain TA98, without metabolic activation by Aroclor 1254 induced rat liver S9 at a dose of 0.5 ug/plate; parameters: unit: revertants/plate
Method in brief: (§1)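 Ames plate incorporation assay in TA98, modified per Claxton, with no S9 or cofactors added. Test compounds were given from DMSO solution. Each dose level was plated in duplicate on two or three separate occasions. Read-out is mean His+ revertants/plate.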

Salmonella typhimurium [2] = assay: (§2) Mutagenicity determined by Ames assay in Salmonella Typhimurium strain TA98, with metabolic activation by Aroclor 1254 induced rat liver S9 at a dose of 1.0 ug/plate
Method in brief: (§3)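 Ames plate incorporation test following Claxton's modification, with compounds dissolved in DMSO. Each plate received 0.8 mg S9 protein from livers of Aroclor 1254-treated male rats plus NADPH-generating cofactors. Each dose was plated in duplicate on two or three separate occasions, and the value is the mean His⁺ revertants/plate. The positive control was 2-anthramine at 0.5 μg/plate, with DMSO as the solvent control.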

Salmonella typhimurium [3] = assay: (§4) Mutagenicity determined by Ames assay in Salmonella Typhimurium strain TA98, with metabolic activation by Aroclor 1254 induced rat liver S9 at a dose of 20 ug/plate; method in brief: as §3
Salmonella typhimurium [4] = assay: (§5) Mutagenicity determined by Ames assay in Salmonella Typhimurium strain TA98, with metabolic activation by Aroclor 1254 induced rat liver S9 at a dose of 5 ug/plate; method in brief: as §3
Salmonella typhimurium [5] = assay: (§6) Mutagenicity determined by Ames assay in Salmonella Typhimurium strain TA98, without metabolic activation by Aroclor 1254 induced rat liver S9 at a dose of 1.0 ug/plate
Method in brief: (§7)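 Ames plate incorporation test following Claxton's modification, run without S9, with compounds dissolved in DMSO. Each dose was plated in duplicate on two or three separate occasions, and the value is the mean His⁺ revertants/plate. The positive control was 2-nitrofluorene at 3 μg/plate, with DMSO as the solvent control.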

Salmonella typhimurium [6] = assay: (§8) Mutagenicity determined by Ames assay in Salmonella Typhimurium strain TA98, without metabolic activation by Aroclor 1254 induced rat liver S9 at a dose of 10 ug/plate; method in brief: as §7
Salmonella typhimurium [7] = assay: (§9) Specific mutagenicity in the absence of protein S9, was expressed as His+ revertants/nmol, calculated by least-square linear regression.
Method in brief: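 Calculated as His⁺ revertants/nmol by least-squares linear regression over the linear portion of the no-S9 plate-incorporation dose–response (DMSO solutions, duplicate plates, two or three occasions). The fit ran to 10 μg/plate for most compounds, but for two compounds it ran to 5 or 20 μg/plate.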

Salmonella typhimurium [8] = assay: (§10) Specific mutagenicity in the presence of protein S9, was expressed as His+ revertants/nmol, calculated by least-square linear regression.
Method in brief: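 Calculated as His⁺ revertants/nmol by least-squares linear regression over the linear portion of the dose–response to 10 μg/plate. Plates received 0.8 mg Aroclor 1254-induced male rat liver S9 protein with NADPH-generating cofactors. Compounds were dissolved in DMSO and plated in duplicate on two or three occasions.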

Salmonella typhimurium [9] = assay: (§11) Mutagenicity determined by Ames assay in Salmonella Typhimurium strain TA98, with metabolic activation by Aroclor 1254 induced rat liver S9 at a dose of 0.5 ug/plate; method in brief: as §3
Salmonella typhimurium [10] = assay: (§12) Mutagenicity determined by Ames assay in Salmonella Typhimurium strain TA98, without metabolic activation by Aroclor 1254 induced rat liver S9 at a dose of 20 ug/plate; method in brief: as §7
Salmonella typhimurium [11] = assay: (§13) Mutagenicity determined by Ames assay in Salmonella Typhimurium strain TA98, without metabolic activation by Aroclor 1254 induced rat liver S9 at a dose of 5 ug/plate; method in brief: as §7
Salmonella typhimurium [12] = assay: (§14) Mutagenicity determined by Ames assay in Salmonella Typhimurium strain TA98, with metabolic activation by Aroclor 1254 induced rat liver S9 at a dose of 10 ug/plate; method in brief: as §3
Salmonella typhimurium [13] = assay: as §11; remark: listed apart in the source
Method in brief: (§15)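 Ames plate incorporation assay, modified per Claxton, in TA98. Compounds dissolved in DMSO. Each plate received 0.8 mg S9 protein from livers of Aroclor 1254-treated male rats, plus NADPH-generating cofactors. Each dose was run in duplicate on two or three separate occasions. Values are mean His+ revertants/plate.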

Salmonella typhimurium [14] = assay: as §2; method in brief: as §15; remark: listed apart in the source
Salmonella typhimurium [15] = assay: as §14; method in brief: as §15; remark: listed apart in the source
Salmonella typhimurium [16] = assay: as §4; method in brief: as §15; remark: listed apart in the source
Salmonella typhimurium [17] = assay: as §5; method in brief: as §15; remark: listed apart in the source
Salmonella typhimurium [18] = assay: as §6; method in brief: as §1; remark: listed apart in the source
Salmonella typhimurium [19] = assay: as §8; method in brief: as §1; remark: listed apart in the source
Salmonella typhimurium [20] = assay: as §12; method in brief: as §1; remark: listed apart in the source
Salmonella typhimurium [21] = assay: as §13; method in brief: as §1; remark: listed apart in the source
Salmonella typhimurium [22] = assay: as §9; remark: listed apart in the source
Method in brief: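 Ames plate incorporation assay in TA98 without S9; compounds in DMSO; doses in duplicate on two or three occasions. His+ revertants/nmol from least-squares linear regression of the linear part of the dose-response curve, up to 10 µg/plate for most compounds and to 5 or 20 µg/plate for others.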

Salmonella typhimurium [23] = assay: as §10; remark: listed apart in the source
Method in brief: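 Ames plate incorporation assay in TA98 with 0.8 mg Aroclor 1254-induced male rat liver S9 protein per plate plus NADPH-generating cofactors; compounds in DMSO; doses in duplicate on two or three occasions. His+ revertants/nmol from least-squares linear regression of the dose-response curve's linear part, up to 10 µg/plate.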

O[C@H]1C=Cc2c(ccc3c4c5c(cccc5cc23)C=C4)[C@@H]1O
Mutagenicity (Salmonella typhimurium [1]): 36
Mutagenicity (Salmonella typhimurium [2]): 100
Mutagenicity (Salmonella typhimurium [3]): 543
Mutagenicity (Salmonella typhimurium [4]): 335
Mutagenicity (Salmonella typhimurium [5]): 40
Mutagenicity (Salmonella typhimurium [6]): 45
Activity (Salmonella typhimurium [7]): 0.7
Activity (Salmonella typhimurium [8]): 9.4
Mutagenicity (Salmonella typhimurium [9]): 67
Mutagenicity (Salmonella typhimurium [10]): 75
Mutagenicity (Salmonella typhimurium [11]): 43
Mutagenicity (Salmonella typhimurium [12]): 469

C1=Cc2c3ccc4ccccc4c3cc3cccc1c23 [BENZO[J]ACEANTHRYLENE]
Mutagenicity (Salmonella typhimurium [13]): 76
Mutagenicity (Salmonella typhimurium [14]): 103
Mutagenicity (Salmonella typhimurium [15]): 694
Mutagenicity (Salmonella typhimurium [16]): 915
Mutagenicity (Salmonella typhimurium [17]): 429
Mutagenicity (Salmonella typhimurium [1]): 35
Mutagenicity (Salmonella typhimurium [18]): 39
Mutagenicity (Salmonella typhimurium [19]): 32
Mutagenicity (Salmonella typhimurium [20]): 38
Mutagenicity (Salmonella typhimurium [21]): 38
Activity (Salmonella typhimurium [22]): 0.1
Activity (Salmonella typhimurium [23]): 12.9

O[C@H]1c2ccc3c4c5c(cccc5cc3c2[C@@H]2OC2[C@@H]1O)C=C4 (stereo partly drawn)
Mutagenicity (Salmonella typhimurium [1]): 37
Mutagenicity (Salmonella typhimurium [2]): 86
Mutagenicity (Salmonella typhimurium [3]): 148
Mutagenicity (Salmonella typhimurium [4]): 283
Mutagenicity (Salmonella typhimurium [5]): 53
Mutagenicity (Salmonella typhimurium [6]): 172
Activity (Salmonella typhimurium [7]): 10
Activity (Salmonella typhimurium [8]): 12.9
Mutagenicity (Salmonella typhimurium [9]): 51
Mutagenicity (Salmonella typhimurium [10]): 93
Mutagenicity (Salmonella typhimurium [11]): 186
Mutagenicity (Salmonella typhimurium [12]): 287

C1=CC2OC2c2ccc3c4c5c(cccc5cc3c21)C=C4 (stereo not drawn)
Mutagenicity (Salmonella typhimurium [13]): 58
Mutagenicity (Salmonella typhimurium [14]): 71
Mutagenicity (Salmonella typhimurium [15]): 272
Mutagenicity (Salmonella typhimurium [16]): 350
Mutagenicity (Salmonella typhimurium [17]): 176
Mutagenicity (Salmonella typhimurium [1]): 28
Mutagenicity (Salmonella typhimurium [18]): 26
Mutagenicity (Salmonella typhimurium [19]): 39
Mutagenicity (Salmonella typhimurium [20]): 46
Mutagenicity (Salmonella typhimurium [21]): 34
Activity (Salmonella typhimurium [22]): 0.2
Activity (Salmonella typhimurium [23]): 5.6
